From paper PMC8462008 (Bioorganic & medicinal chemistry, 2021)
“Also recorded” adds a separate entry of the source.

How the values were obtained:
IRF3 [1] = test: IRF3 luciferase reporter assay in RSV-infected A549 cells; type: cell-based, human; details: 10 μM
Outline: (§1)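 A549 cells transfected in triplicate (FuGene 6) with luciferase plasmids carrying NF-κB binding sites (NF-κB-Luc) or the IRF-3 site (PRDIII-I-Luc, IRF-3-Luc). At 20 h post-transfection, cells were infected with RSV long strain, either MOI 1 with 2 h adsorption then virus removed and 10 μM test compound for 15 h, or MOI 5 with 4 h treatment. Cells were lysed for luciferase. Run at least twice; means ± SE.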

NF-κB [2] = test: NF-κB luciferase reporter assay in RSV-infected A549 cells; type: cell-based, human; details: 10 μM
Outline: as §1

RSV = RSV genome copies in infected A549 cells by RT-qPCR; type: cell-based, respiratory syncytial virus (RSV long strain); details: 10 μM, RSV MOI 1, A549
Outline: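 RSV long strain was grown in HEp-2 cells at 37 °C and purified on a sucrose gradient. A549 cells were infected at MOI 1, then treated with 10 μM test compound for 6, 15 or 24 h. Intracellular RSV genome copies were quantified by RT-qPCR at each time point after treatment.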

[3] = test system: RSV-induced cytokines/chemokines; test: RSV-induced cytokine/chemokine induction in SAECs; type: cell-based, human; details: 10 μM, 4 h posttreatment, RSV MOI 5, SAECs supernatant
Outline: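 Primary human small airway epithelial cells from normal distal lung were infected with RSV long strain at MOI 5. Virus was removed at 2 h and cells were treated with 10 μM test compound. Supernatants were collected at 4 h post-treatment and assayed with a multiplex human cytokine/chemokine bead kit (Bio-Plex) per kit instructions. Run at least twice; means ± SE.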

[4] = test system: RSV viral proteins (P, M, N, F); test: RSV viral protein expression in A549 cells by western blot; type: cell-based, respiratory syncytial virus (RSV long strain); details: 10 μM; for RSV protein expression: 4 h, RSV MOI 5, A549, versus control cells; for expression of viral P, M, N and F proteins: 15 h posttreatment, RSV MOI 1, A549
Outline: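 A549 cells were infected with RSV long strain, either MOI 1 then 10 μM test compound for 15 h, or MOI 5 then 10 μM for 4 h. Total lysates were resolved by SDS-PAGE and transferred to PVDF. Membranes were blocked in 5% milk/TBS-Tween 20 and probed with biotin-conjugated polyclonal goat anti-RSV or anti-F antibody; β-actin was the loading control.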

IRF3 [5] = test: RSV-induced IRF3 phosphorylation and nuclear translocation in A549 cells; type: cell-based, human; details: 10 μM; for IRF-3 total protein level in the cell: cell lysates at 4 h or 15 h of infection
Outline: (§2)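 A549 cells, mock or RSV-infected, were treated with 10 μM test compound, either MOI 5 for 4 h or MOI 1 for 15 h. Nuclear extracts were blotted for IRF-3, phospho-IRF3 Ser396, p65, and phospho-p65 Ser276 and Ser536. Total IRF-3 and p65 were measured in whole-cell lysates at 4 h and 15 h. Blots used SDS-PAGE, PVDF and 5% milk block; β-actin was the loading control.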

p65 = test: RSV-induced p65 phosphorylation and nuclear translocation in A549 cells; type: cell-based, human; details: 10 μM; for p65 total protein level in the cell: cell lysates at 4 h or 15 h of infection
Outline: as §2

IRF-3 = test: Poly I:C-activated IRF-3 luciferase reporter in HEK-293 cells; type: cell-based, human; details: 4 h post-treatment
Outline: (§3)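 HEK-293 cells were transiently transfected with IRF-3 (Poly I:C line) or NF-κB (Poly I:C and TNF-α lines) luciferase reporter plasmids. At 15 h post-transfection, cells were stimulated by transfection with Poly I:C or by 10 ng/ml TNF-α and treated with test compound. Luciferase activity was read at 4 h post-treatment. Run at least twice; means ± SE.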

NF-κB [6] = test: Poly I:C-induced NF-κB luciferase reporter in HEK-293 cells; type: cell-based, human; details: 4 h post-treatment
Outline: as §3

NF-κB [7] = test: TNF-α-induced NF-κB luciferase reporter in HEK-293 cells; type: cell-based, human; details: 10 ng/ml TNF-α, 4 h post-treatment
Outline: as §3

A549 cells = test: LDH release cytotoxicity assay; type: cell-based, human; details: 10 μM, 15 h
Outline: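 A549 cells were seeded at 1.5 × 10^4 cells/well for 24 h. The whole medium was then replaced with fresh medium containing 10 μM test compound and 2% FBS; DMSO served as vehicle control. At 15 h, cells were harvested for luminescent LDH-release assay (LDH-Glo kit). Three biological replicates.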

[8] = 4 h posttreatment, RSV MOI 5, A549
[9] = 15 h posttreatment, RSV MOI 1, A549
[10] = 4 h posttreatment, RSV MOI 5, nuclear extracts
[11] = 15 h posttreatment, RSV MOI 1, nuclear extracts

| Structure (SMILES) | RSV-induced IRF3 activation (luciferase reporter) (IRF3 [1]; [8]) | RSV-induced IRF3 activation (luciferase reporter) (IRF3 [1]; [9]) | RSV-induced NF-κB activation (luciferase reporter) (NF-κB [2]; [8]) | RSV-induced NF-κB activation (luciferase reporter) (NF-κB [2]; [9]) | viral genome copies (RSV; 15 h posttreatment) | viral genome copies (RSV; 24 h posttreatment) | RSV-induced IL-6 [3] | RSV-induced TNF-α [3] | RSV-induced MIP-1α [3] | further results |
| --- | --- | --- | --- | --- | --- | --- | --- | --- | --- | --- |
| CC1(Nc2ccc(NC(=O)c3cc(Cl)ccc3O)c(Cl)c2)CCCCC1 [Compound 15, 5-Chloro-N-(2-chloro-4-((1-methylcyclohexyl)amino)phenyl)-2-hydroxybenzamide] | significantly inhibited | suppressed | significantly inhibited | no effect; also recorded: failed to inhibit | significantly decreased | significantly decreased | could inhibit | able to inhibit | – | RSV-induced MIP-1β [3]: capable to inhibit; RSV-induced cytokines/chemokines (all tested immune mediators) [3]: inhibited the induction of all tested immune mediators; RSV protein expression [4]: comparable; expression of viral P, M, N and F proteins [4]: decreased; nuclear translocation of IRF3 (IRF3 [5]; 4 h posttreatment, RSV MOI 5): significantly decreased; RSV-induced IRF3 phosphorylation at Ser396 (IRF3 [5]; [10]): significantly decreased; nuclear translocation of IRF3 (IRF3 [5]; 15 h posttreatment, RSV MOI 1): significantly decreased; RSV-induced IRF3 phosphorylation at Ser396 (IRF3 [5]; [11]): significantly decreased; IRF-3 total protein level in the cell (IRF3 [5]): undetectable or minimal impact; RSV-induced p65 Ser276 phosphorylation (p65; 4 h posttreatment, RSV MOI 5): not affected; RSV-induced p65 Ser536 phosphorylation (p65; 4 h posttreatment, RSV MOI 5): suppressed; nuclear translocation of p65 (p65; 4 h posttreatment, RSV MOI 5): suppressed; RSV-induced p65 Ser276 phosphorylation (p65; 15 h posttreatment, RSV MOI 1): no effect; RSV-induced p65 Ser536 phosphorylation (p65; 15 h posttreatment, RSV MOI 1): impaired; nuclear translocation of p65 (p65; 15 h posttreatment, RSV MOI 1): decreased; p65 total protein level in the cell (p65): undetectable or minimal impact; Poly I:C-activated IRF-3 (luciferase reporter) (IRF-3): suppressed; Poly I:C-induced NF-κB activation (luciferase reporter) (NF-κB [6]): only impacted by compound 22, not 15; TNF-α-activated NF-κB (luciferase reporter) (NF-κB [7]): not impacted |
| O=C(Nc1ccc(NCc2ccco2)cc1Cl)c1cc(Cl)ccc1O [Compound 22, 5-Chloro-N-(2-chloro-4-((furan-2-ylmethyl)amino)phenyl)-2-hydroxybenzamide] | significantly inhibited | dramatically suppressed | significantly inhibited | dramatically suppressed | significantly decreased | significantly decreased | no suppression; also recorded: enhanced | no suppression | no suppression | RSV protein expression [4]: comparable; expression of viral P, M, N and F proteins [4]: decreased; nuclear translocation of IRF3 (IRF3 [5]; 4 h posttreatment, RSV MOI 5): significantly decreased; RSV-induced IRF3 phosphorylation at Ser396 (IRF3 [5]; [10]): significantly decreased; nuclear translocation of IRF3 (IRF3 [5]; 15 h posttreatment, RSV MOI 1): significantly decreased; RSV-induced IRF3 phosphorylation at Ser396 (IRF3 [5]; [11]): significantly decreased; IRF-3 total protein level in the cell (IRF3 [5]): undetectable or minimal impact; RSV-induced p65 Ser276 phosphorylation (p65; 4 h posttreatment, RSV MOI 5): not affected; RSV-induced p65 Ser536 phosphorylation (p65; 4 h posttreatment, RSV MOI 5): suppressed; nuclear translocation of p65 (p65; 4 h posttreatment, RSV MOI 5): suppressed; RSV-induced p65 Ser276 phosphorylation (p65; 15 h posttreatment, RSV MOI 1): robustly suppressed; RSV-induced p65 Ser536 phosphorylation (p65; 15 h posttreatment, RSV MOI 1): robustly suppressed; nuclear translocation of p65 (p65; 15 h posttreatment, RSV MOI 1): robustly suppressed; p65 total protein level in the cell (p65): undetectable or minimal impact; Poly I:C-activated IRF-3 (luciferase reporter) (IRF-3): suppressed; Poly I:C-induced NF-κB activation (luciferase reporter) (NF-κB [6]): impacted |
| CCCNc1ccc(NC(=O)c2cc(Cl)ccc2O)c(Cl)c1 [Compound 11] | significantly inhibited | dramatically suppressed | significantly inhibited | dramatically suppressed | – | – | – | – | – | RSV-induced MIP-1β [3]: capable to inhibit |
| CCCN(CCC)c1ccc(NC(=O)c2cc(Cl)ccc2O)c(Cl)c1 [Compound 26] | significantly inhibited | dramatically suppressed | significantly inhibited | dramatically suppressed | – | – | – | able to inhibit | – | – |
| CC(C)Nc1ccc(NC(=O)c2cc(Cl)ccc2O)c(Cl)c1 [Compound 12] | significantly inhibited | dramatically suppressed | significantly inhibited | dramatically suppressed | – | – | no suppression | no suppression | no suppression | – |
| CS(=O)(=O)CCCn1c(Cn2c(=O)n(CC(F)(F)F)c3ccncc32)cc2cc(Cl)ccc21 [JNJ-53718678, reference compound] | – | – | – | – | did not affect | slightly decreased | – | – | – | – |
| O=C(Nc1ccc([N+](=O)[O-])cc1Cl)c1cc(Cl)ccc1O [Niclosamide] | – | – | – | – | – | – | – | – | – | cell death (A549 cells): about 24% |
| O=C(Nc1ccc(N2CCOCC2)cc1Cl)c1cc(Cl)ccc1O [Compound 28, 5-Chloro-N-(2-chloro-4-morpholinophenyl)-2-hydroxybenzamide] | significantly inhibited | dramatically suppressed | significantly inhibited | dramatically suppressed | – | – | no suppression | no suppression | no suppression | – |
| O=C(Nc1ccc(NCc2cccnc2)cc1Cl)c1cc(Cl)ccc1O [Compound 19, 5-Chloro-N-(2-chloro-4-((pyridin-3-ylmethyl)amino)phenyl)-2-hydroxybenzamide] | no suppression | no effect | no suppression | no effect | – | – | – | – | – | RSV-induced cytokines/chemokines (all tested immune mediators) [3]: did not show any inhibitory effect |
